Consider 4 compounds from publication PMC7480958 (ACS chemical biology, 2020).

The target in one data set is proteinase K (Parengyodontium album, UniProt P06873). In words: Protease activity assay, proteinase K. It is filed as biochemical, Engyodontium album.
The target in another data set is human chymotrypsin (Homo sapiens, UniProt P17538). In words: Protease activity assay, chymotrypsin. Format: biochemical. The settings on record: isoleucine in 1 versus valine in 2 and 3.
Another data set has as its system bovine trypsin. In words: Protease activity assay, trypsin. It is filed as biochemical. The settings on record: incubated with up to 20 μM. In a few lines:
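Bovine trypsin in DPBS pH 7.4 with 0.01% Tween-20 and 2 mM DTT was preincubated for 30 min at 22°C with an equal volume of 3-fold serial dilutions of the test compound (DMSO stock; final 20 μM to 339 pM). The mix was added to z-Leu-Arg-Arg-AMC (final 100 μM; enzyme 10 nM). AMC fluorescence (360/460 nm) was read every 3 min at 22°C, and the rate (RFU/s) was taken over 30 min.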

In data set [1] the test system is H-460 lung cancer cell line. In words: H-460 lung cancer cell cytotoxicity assay. It is filed as cell-based. The settings on record: read-out: Cytotoxic activity IC50.

Chain of proteinase K (P06873 106-384): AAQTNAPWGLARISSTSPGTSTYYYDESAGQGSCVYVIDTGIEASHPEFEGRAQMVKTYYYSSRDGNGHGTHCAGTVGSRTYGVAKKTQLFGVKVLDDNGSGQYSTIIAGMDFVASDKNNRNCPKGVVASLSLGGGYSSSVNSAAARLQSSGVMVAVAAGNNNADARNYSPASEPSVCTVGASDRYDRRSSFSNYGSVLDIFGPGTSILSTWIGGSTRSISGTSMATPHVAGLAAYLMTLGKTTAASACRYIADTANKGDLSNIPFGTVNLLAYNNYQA
Chain of human chymotrypsin (P17538 19-263): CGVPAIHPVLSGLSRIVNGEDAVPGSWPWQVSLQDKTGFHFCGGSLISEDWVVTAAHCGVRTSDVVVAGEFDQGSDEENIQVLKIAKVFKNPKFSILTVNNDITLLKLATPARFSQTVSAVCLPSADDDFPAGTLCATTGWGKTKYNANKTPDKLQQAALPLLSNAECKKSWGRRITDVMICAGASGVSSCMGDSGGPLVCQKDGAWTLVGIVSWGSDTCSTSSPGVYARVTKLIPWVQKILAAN

What is called IC50 is the concentration that gives 50% inhibition. On proteinase K, `C/C=C1\NC(=O)[C@@H](NC(=O)[C@H](CCC(N)=O)NC(=O)CCCCC)[C@@H](C)OC(=O)[C@H](C(C)C)NC(=O)[C@H](Cc2ccc(O)cc2)N(C)C(=O)[C@H](Cc2ccccc2)N2C(=O)[C@H](CC[C@H]2O)NC1=O` [Lyngbyastatin 7, lyngbyastatin 7] registered a 50% inhibitory concentration (IC50) of 1570 nM.
As for `C/C=C1\NC(=O)[C@@H](NC(=O)[C@@H](NC(=O)[C@H](C)NC(=O)C/C(C)=C/Cl)[C@@H](C)CC)[C@@H](C)OC(=O)[C@H](C(C)C)NC(=O)[C@H](Cc2ccc(O)cc2)N(C)C(=O)[C@H](Cc2ccccc2)N2C(=O)[C@H](CC[C@H]2O)NC1=O` [Tutuilamide A (1), tutuilamide A], at human chymotrypsin, the “Fold reduction in potency for chymotrypsin” value turned out to be 2 fold. Besides, in the data set with bovine trypsin, the “Inhibition of bovine trypsin” value is listed as “no inhibition”. Also, the IC50 in data set [1] turned out to be 530 ± 40 nM.
In the case of `C/C=C1\NC(=O)[C@@H](NC(=O)[C@@H](NC(=O)[C@H](C)NC(=O)C/C(C)=C/Cl)C(C)C)[C@@H](C)OC(=O)[C@H](C(C)C)NC(=O)[C@H](Cc2ccc(O)cc2)N(C)C(=O)[C@H](Cc2ccccc2)N2C(=O)[C@H](CC[C@H]2O)NC1=O` [Tutuilamide B (2), tutuilamide B], in the data set on bovine trypsin, the “Inhibition of bovine trypsin” value is “no inhibition”. Further, the IC50 in data set [1] worked out at 1270 ± 210 nM.
On to `C/C=C1\NC(=O)[C@@H](NC(=O)[C@@H](NC(=O)C/C(=C/Cl)CC)C(C)C)[C@@H](C)OC(=O)[C@H](C(C)C)NC(=O)[C@H](Cc2ccc(O)cc2)N(C)C(=O)[C@H](Cc2ccccc2)N2C(=O)[C@H](CC[C@H]2O)NC1=O` [Tutuilamide C (3), tutuilamide C], for which the “Inhibition of bovine trypsin” value in the data set on bovine trypsin is recorded as “no inhibition”. Also, the IC50 in data set [1] was 4780 ± 450 nM.
